What was measured:
[1] = Relative oral bioavailability of sodium, phosphate and hemisulfate salts in rats; assay type: in vivo, Sprague-Dawley rats; conditions: single oral 30 mg/kg, male rats
In short: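 Male Sprague-Dawley rats, 4/group, received a single 30 mg/kg oral gavage dose in 1% methylcellulose of either parent acid or its sodium, phosphate or sulfate salt. Jugular-catheter blood was drawn at about 15 and 30 min and at 1, 2, 4, 8 and 24 h. Plasma parent was measured by LC/MS/MS with an internal standard. Relative AUClast and Cmax were corrected for molecular-weight differences.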

[2] = system: S. typhimurium strains TA98 and TA100; test: Abbreviated Ames; assay type: cell-based
In short: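 Salmonella TA98 and TA100 plate-incorporation assay per OECD 471, run with and without rat liver S9. Test compound and its decarboxylated impurity were tested at concentrations up to and including 5000 µg/plate, with vehicle and positive controls. Revertant colony counts were compared with vehicle control, and bacterial toxicity was recorded.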

| SMILES | Cmax/Equiv. dose [1] [ng/mL/mg/kg] | Cmax ([1]; S9632 measured in plasma) [ng/mL] | %Cmax Relative to S9632 ([1]; corrected for molecular weight, 30 mg/kg) [%] | Concentration with cytotoxicity (reduction in the background lawn) ([2]; TA98 and TA100 without metabolic activation) [μg/plate] | Mutagenicity, result ([2]; plate incorporation, up to 5000 μg/plate, ±S9) |
| --- | --- | --- | --- | --- | --- |
| Cc1nc2cccc(OCC(C)(C)C(=O)NC(C)C)c2c(N)c1C(=O)O.Cc1nc2cccc(OCC(C)(C)C(=O)NC(C)C)c2c(N)c1C(=O)O.O=S(=O)(O)O [S1638] | 1.377 | 34.80 ± 7.55 | 106.7 |  |  |
| Cc1cc(N)c2c(OCC(C)(C)C(=O)NC(C)C)cccc2n1 [S9379, 4-amino-5-(3-(isopropylamino)-2,2-dimethyl-3-oxopropoxy)-2-methylquinoline] |  |  |  | 5000 | not mutagenic |

Source: PMC5598146 (Toxicology Reports, 2015)
